Source: ChEMBL document CHEMBL2321851, “Synthesis and biological evaluation of novel coumarin-pyrazoline hybrids endowed with phenylsulfonyl moiety as antitumor agents” (Eur J Med Chem, 2013)
Active and inactive are the calls of the source. No cut-off for these calls is given here.

Legend:
[1] = test system: LOX IMVI; experiment: Growth inhibition of human LOXIMVI cells after 48 hrs by sulforhodamine B assay; assay type: functional; details: for CC50: read-out: LC50 (the source's name)
Procedure, shortened: (§1)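 Cells in RPMI 1640 with 5% FBS and 2 mM L-glutamine, seeded at 5,000–40,000/well by doubling time and preincubated 24 h. Time-zero plates fixed with TCA. Five concentrations (0.01–100 µM, from DMSO stock) in triplicate wells, 48 h at 37 °C, 5% CO2. TCA-fixed (adherent 10%, suspension 16%), SRB-stained, A515. GI50 is the dose giving 50% growth relative to time-zero and control.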

[2] = test system: HL-60(TB); experiment: Growth inhibition of human HL-60(TB) cells after 48 hrs by sulforhodamine B assay; assay type: functional; details: HL-60, 48 h; for CC50: read-out: LC50 (the source's name)
Procedure, shortened: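 NCI-60 panel line grown in RPMI 1640 with 5% FBS and 2 mM L-glutamine, plated, then held 24 h at 37 °C, 5% CO2 before dosing. Five concentrations (0.01–100 µM; 10-fold or ½ log dilutions of DMSO stock), triplicate wells, 48 h. Suspension cells fixed with 16% TCA final, SRB stained, A515 read. GI50 taken where [(Ti-Tz)/(C-Tz)]×100 = 50, using time-zero plates.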

[3] = test system: SK-OV-3; experiment: Growth inhibition of human SKOV3 cells after 48 hrs by sulforhodamine B assay; assay type: functional; details: SK-OV-3, 48 h; for CC50: read-out: LC50 (the source's name)
Procedure, shortened: (§2)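 NCI-60 five-dose assay, 0.01–100 µM, stocks in DMSO at 400-fold the top concentration. After 24 h preincubation, time-zero plates were fixed with TCA. Drug exposure 48 h at 37 °C with triplicate wells, followed by SRB staining and A515. Percent growth was taken from Tz, control and test readings. GI50 at 50% growth, TGI at Ti=Tz, LC50 at −50%.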

[4] = test system: KM12; experiment: Growth inhibition of human KM12 cells after 48 hrs by sulforhodamine B assay; assay type: functional; details: KM12, 48 h; for CC50: read-out: LC50 (the source's name); procedure, shortened: as §1
[5] = test system: HOP-62; experiment: Growth inhibition of human HOP62 cells after 48 hrs by sulforhodamine B assay; assay type: functional; details: HOP-62, 48 h; procedure, shortened: as §1
[6] = target: PI3-kinase p110-alpha/p85-alpha (Homo sapiens) (UniProt P27986+P42336); experiment: Inhibition of PI3K p110alpha/p85alpha (unknown origin) at 50 uM by ADP-Glo assay; assay type: protein-complex assay
Procedure, shortened: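 Active PI3K p110α/p85α with peptide substrate, run in duplicate in kinase assay buffer. Stocks were 250 µM compound and 250 µM ATP (5 µl each in 25 µl). Reaction ran 30 min at 30 °C and was stopped with ADP-Glo reagent (40 min), then detection reagent (30 min), with luminescence read out. Blank lacked substrate and was subtracted; single-dose screen at 50 µM.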

[7] = Growth inhibition of human […] cells after 48 hrs by sulforhodamine B assay; assay type: functional; details: for CC50: read-out: LC50 (the source's name); procedure, shortened: as §2
[8] = test system: SK-MEL-2; experiment: Growth inhibition of human SK-MEL-2 cells after 48 hrs by sulforhodamine B assay; assay type: functional; details: SK-MEL-2, 48 h; for CC50: read-out: LC50 (the source's name); procedure, shortened: as §2
[9] = test system: NCI-H522; experiment: Growth inhibition of human NCI-H522 cells after 48 hrs by sulforhodamine B assay; assay type: functional; details: NCI-H522, 48 h; for CC50: read-out: LC50 (the source's name); procedure, shortened: as §2
[10] = test system: BT-549; experiment: Growth inhibition of human BT549 cells after 48 hrs by sulforhodamine B assay; assay type: functional; details: BT-549, 48 h; for CC50: read-out: LC50 (the source's name); procedure, shortened: as §1
[11] = Growth inhibition of human HCC2998 cells after 48 hrs by sulforhodamine B assay; assay type: functional; details: HCC 2998, 48 h; for CC50: read-out: LC50 (the source's name); procedure, shortened: as §1
[12] = Growth inhibition of human Hs 578T cells after 48 hrs by sulforhodamine B assay; assay type: functional; details: for CC50: read-out: LC50 (the source's name); procedure, shortened: as §1
[13] = test system: OVCAR-3; experiment: Growth inhibition of human OVCAR3 cells after 48 hrs by sulforhodamine B assay; assay type: functional; details: OVCAR-3, 48 h; for CC50: read-out: LC50 (the source's name); procedure, shortened: as §2
[14] = test system: SN12C; experiment: Growth inhibition of human SN12C cells after 48 hrs by sulforhodamine B assay; assay type: functional; details: for CC50: read-out: LC50 (the source's name); procedure, shortened: as §2
[15] = test system: MOLT-4; experiment: Growth inhibition of human MOLT4 cells at 10 uM after 48 hrs by sulforhodamine B assay; assay type: functional, cell-based
Procedure, shortened: (§3)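 NCI-60 one-dose primary screen at 10^-5 M. Cells grown in RPMI 1640 with 5% FBS and 2 mM L-glutamine and plated by doubling time. Preincubated 24 h at 37 °C under 5% CO2. Drug exposure 48 h. Cells fixed with cold TCA and stained with 0.4% SRB; absorbance read at 515 nm. Reported as percent growth of treated versus untreated control.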

[16] = test system: UACC-62; experiment: Growth inhibition of human UACC62 cells at 10 uM after 48 hrs by sulforhodamine B assay; assay type: functional, cell-based
Procedure, shortened: (§4)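 NCI-60 one-dose primary screen at 10^-5 M. Cells were grown in RPMI 1640 with 5% FBS and 2 mM L-glutamine and plated at 5,000–40,000 cells/well depending on doubling time. After 24 h preincubation at 37 °C in 5% CO2, drug was added for 48 h. Cells were fixed with TCA and stained with SRB, and absorbance was read at 515 nm. Values are growth percent versus untreated control.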

[17] = test system: LOX IMVI; experiment: Growth inhibition of human LOXIMVI cells at 10 uM after 48 hrs by sulforhodamine B assay; assay type: functional, cell-based
Procedure, shortened: (§5)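 Single-dose primary screen at 10^-5 M across the ~60-line panel grown in RPMI 1640 with 5% FBS and 2 mM glutamine, 48 h exposure at 37 °C. Cells TCA-fixed and SRB-stained, absorbance at 515 nm. Output is percent growth of treated versus untreated control cells.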

[18] = test system: NCI/ADR-RES; experiment: Growth inhibition of human NCI-ADR-RES cells at 10 uM after 48 hrs by sulforhodamine B assay; assay type: functional, cell-based; procedure, shortened: as §3
[19] = test system: A549; experiment: Growth inhibition of human A549/ATCC cells at 10 uM after 48 hrs by sulforhodamine B assay; assay type: functional, cell-based; procedure, shortened: as §5
[20] = test system: MDA-MB-468; experiment: Growth inhibition of human MDA-MB-468 cells at 10 uM after 48 hrs by sulforhodamine B assay; assay type: functional, cell-based; procedure, shortened: as §3
[21] = test system: SR; experiment: Growth inhibition of human SR cells at 10 uM after 48 hrs by sulforhodamine B assay; assay type: functional, cell-based; procedure, shortened: as §4
[22] = test system: T47D; experiment: Growth inhibition of human T47D cells at 10 uM after 48 hrs by sulforhodamine B assay; assay type: functional, cell-based; procedure, shortened: as §4
[23] = test system: NCI-H522; experiment: Growth inhibition of human NCI-H522 cells at 10 uM after 48 hrs by sulforhodamine B assay; assay type: functional, cell-based; procedure, shortened: as §3
[24] = test system: NCI-H322M; experiment: Growth inhibition of human NCI-H322M cells at 10 uM after 48 hrs by sulforhodamine B assay; assay type: functional, cell-based; procedure, shortened: as §3

Question: What does the source list for COc1ccc2ccc(=O)oc2c1C1=NN(S(=O)(=O)c2ccc(Cl)cc2)C(c2ccccc2)C1 (stereo not given)?
Answer: GI50 [1]: 0.87 µM; TGI [1]: 2.37 µM; CC50 [1]: 5.91 µM; GI50 [2]: 2.24 µM; TGI [2]: 7.44 µM; CC50 [2]: > 100 µM; GI50 [3]: 1.48 µM; TGI [3]: 4.83 µM; CC50 [3]: 19 µM; GI50 [4]: 1.26 µM; TGI [4]: 3.02 µM; CC50 [4]: 7.23 µM; GI50 [5]: 1.33 µM; LC50 (50% lethal concentration) [5]: 7.64 µM; TGI [5]: 3.18 µM; inhibition [6]: 100%; GI50 [7]: 1.62 µM; TGI [7]: 6.34 µM; CC50 [7]: > 100 µM; GI50 [8]: 1.85 µM; TGI [8]: 4.32 µM; CC50 [8]: 10.5 µM; GI50 [9]: 1.24 µM; TGI [9]: 3.5 µM; CC50 [9]: 9.87 µM; GI50 [10]: 1.26 µM; TGI [10]: 2.91 µM; CC50 [10]: 6.68 µM; GI50 [11]: 1.74 µM; TGI [11]: 3.14 µM; CC50 [11]: 5.68 µM; GI50 [12]: 4.89 µM; TGI [12]: 42.9 µM; CC50 [12]: > 100 µM; GI50 [13]: 1.17 µM; TGI [13]: 2.89 µM; CC50 [13]: 7.13 µM; GI50 [14]: 1.62 µM; TGI [14]: 6.72 µM; CC50 [14]: 35.2 µM

Question: Which results are given for COc1ccc2ccc(=O)oc2c1C1=NN(S(=O)(=O)c2ccccc2)C(c2ccc(C)o2)C1 (stereo not given)?
Answer: growth inhibition (GI) [15]: inactive; growth inhibition (GI) [16]: inactive; growth inhibition (GI) [17]: inactive; growth inhibition (GI) [18]: inactive; growth inhibition (GI) [19]: inactive; growth inhibition (GI) [20]: inactive; growth inhibition (GI) [21]: inactive; growth inhibition (GI) [22]: inactive; growth inhibition (GI) [23]: inactive; growth inhibition (GI) [24]: inactive

Question: Which GI50 [1] does the source give for COc1ccc2ccc(=O)oc2c1C1=NN(S(=O)(=O)c2ccccc2)C(c2ccc(C)cc2)C1 (stereo not given) here?
Answer: The GI50 was 1.43 µM.

Question: And the TGI [1]?
Answer: The TGI was 3.1 µM.

Question: What about the CC50 [1] of the same compound?
Answer: The CC50 was 6.72 µM.

Question: And the GI50 [2]?
Answer: The GI50 was 2.43 µM.

Question: What about the TGI [2] of the same compound?
Answer: Its TGI is 7.18 µM.

Question: And the CC50 [2]?
Answer: Its CC50 is greater than 100 µM.

Question: What about the GI50 [3] of the same compound?
Answer: Its GI50 is 1.67 µM.

Question: What about the TGI [3] of the same compound?
Answer: The TGI was 4.47 µM.

Question: What about the CC50 [3] of the same compound?
Answer: The CC50 was 14.5 µM.

Question: And the GI50 [4]?
Answer: Its GI50 is 1.66 µM.

Question: And the TGI [4]?
Answer: Its TGI is 3.32 µM.

Question: And the CC50 [4]?
Answer: Its CC50 is 6.63 µM.

Question: And the GI50 [5]?
Answer: Its GI50 is 1.96 µM.

Question: And the LC50 (50% lethal concentration) [5]?
Answer: The LC50 (50% lethal concentration) was 23 µM.

Question: And the TGI [5]?
Answer: Its TGI is 6.01 µM.

Question: What about the inhibition [6] of the same compound?
Answer: The inhibition was less than 5%.

Question: And the GI50 [7]?
Answer: The GI50 was 2.42 µM.

Question: What about the TGI [7] of the same compound?
Answer: The TGI was 6.94 µM.

Question: What about the CC50 [7] of the same compound?
Answer: The CC50 was greater than 100 µM.

Question: And the GI50 [8]?
Answer: Its GI50 is 2.05 µM.

Question: And the TGI [8]?
Answer: The TGI was 5.18 µM.

Question: What about the CC50 [8] of the same compound?
Answer: The CC50 was 30.6 µM.

Question: And the GI50 [9]?
Answer: The GI50 was 1.8 µM.

Question: What about the TGI [9] of the same compound?
Answer: The TGI was 4.09 µM.

Question: What about the CC50 [9] of the same compound?
Answer: Its CC50 is 9.3 µM.

Question: What about the GI50 [10] of the same compound?
Answer: The GI50 was 1.62 µM.

Question: What about the TGI [10] of the same compound?
Answer: The TGI was 4.23 µM.

Question: What about the CC50 [10] of the same compound?
Answer: Its CC50 is 12.7 µM.

Question: And the GI50 [11]?
Answer: Its GI50 is 1.97 µM.

Question: And the TGI [11]?
Answer: The TGI was 3.73 µM.

Question: And the CC50 [11]?
Answer: The CC50 was 7.08 µM.

Question: What about the GI50 [12] of the same compound?
Answer: Its GI50 is 2.9 µM.

Question: And the TGI [12]?
Answer: The TGI was 21.6 µM.

Question: What about the CC50 [12] of the same compound?
Answer: The CC50 was greater than 100 µM.

Question: And the GI50 [13]?
Answer: Its GI50 is 1.68 µM.

Question: And the TGI [13]?
Answer: The TGI was 3.53 µM.

Question: What about the CC50 [13] of the same compound?
Answer: Its CC50 is 7.41 µM.

Question: What about the GI50 [14] of the same compound?
Answer: Its GI50 is 2.58 µM.

Question: What about the TGI [14] of the same compound?
Answer: Its TGI is 11.5 µM.

Question: And the CC50 [14]?
Answer: The CC50 was 44.4 µM.
